According to PubChem BioAssay AID2560 (University of Pittsburgh Molecular Library Screening Center, 2010):
The other results are listed elsewhere or left out.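 Rule for the calls: active = inhibition of at least 50% in both of the two screening runs; inconclusive = at least 50% in one run, below 50% in the other; inactive = inhibition below 50% in both runs.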

Tested on: hexokinase 1 (Trypanosoma brucei)
Test: TbHK1 inhibitor retest, confirmation, biochemical, DPI cherry-picked primary actives (AID 2560);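 note: 0% and 100% set by the maximum and minimum signal control wells on each plate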
Settings: recombinant TbHK1, G6PDH-coupled NADH A340 absorbance; at 10 µM; hits give high values
Outline: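 Assay system: T. brucei hexokinase 1, G6PDH-coupled / Medium: Mg2+, NAD+ and G6PDH coupling mix / Reagent: glucose 0.5 mM plus ATP 0.35 mM / Dosing: one dose, 10 µM / Schedule: enzyme reaction 2 h at room temperature / Technique: NADH absorbance at 340 nm after 50 mM EDTA stop / Replication: duplicate measurements per compound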

inhibition, inactive:
COc1cccc(/C=N/Nc2ncc(C(F)(F)F)cc2Cl)c1O -10.9%
COC(=O)C1CCN(CC(N)=O)CC1 5.76%
O=C(CN1C(=O)C2C3C=CC(C3)C2C1=O)NCCc1ccccc1Cl (centres undefined) -0.0219%
CC1(C)CC(=O)C=C(NCCCNC2CCCCC2)C1 2.17%
